# Measured values taken from ChEMBL document CHEMBL1145031, “Rational design, synthesis, and structure-activity relationships of novel factor Xa inhibitors: (2-substituted-4-amidinophenyl)pyruvic and -propionic acids” (J Med Chem, 2003).
# Tests used:
# Prothrombin = Prothrombin (Homo sapiens, UniProt P00734); assay: Inhibitory activity against thrombin
# Procedure, shortened: (§1)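 Chromogenic assay at room temperature in pH 8.4 buffer (0.1 M Tris, 0.2 M NaCl, 0.1% PEG-6000, 0.02% Tween20). For fXa, 4.5 nM enzyme with 200 μM S-2222; for thrombin, 1.1 nM enzyme with 100 μM S-2238 (final). Inhibitor and enzyme preincubated 10 min, then substrate added. p-Nitroaniline release read at 405 nm for 16 min. IC50 taken from initial velocities; apparent Ki scaled from IC50 ratios against a standard inhibitor's Ki from a double reciprocal plot.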
# [1] = target: Thrombin and coagulation factor X (Homo sapiens) (UniProt P00734+P00742); assay: Selectivity for factor Xa (fXa) versus thrombin; assay type: protein assay
# Coagulation factor X = Coagulation factor X (Homo sapiens, UniProt P00742); assay: Inhibitory activity against Coagulation factor X (fXa); procedure, shortened: as §1
# Monkey = assay: Concentration required to double the prothrombin time (PT) in plasma of cynomolgus monkey
# [2] = Oral bioavailability; assay type: ADME, organism-based; details: eutheria, in vivo
# Procedure, shortened: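 Overnight-fasted male cynomolgus monkeys received 10 mg/kg orally by gastric tube, or 0.3 or 1.0 mg/kg intravenously. Saphenous vein blood was drawn into trisodium citrate before dosing and at several times up to 24 h. Plasma drug levels were measured by HPLC.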
# Homo sapiens = species on record: Homo sapiens; assay: Concentration required to double the prothrombin time(PT) in human plasma was determined; assay type: functional
# Thrombin and coagulation factor X (Homo sapiens), sequence (P00742 whole entry, looked up, other chains not shown): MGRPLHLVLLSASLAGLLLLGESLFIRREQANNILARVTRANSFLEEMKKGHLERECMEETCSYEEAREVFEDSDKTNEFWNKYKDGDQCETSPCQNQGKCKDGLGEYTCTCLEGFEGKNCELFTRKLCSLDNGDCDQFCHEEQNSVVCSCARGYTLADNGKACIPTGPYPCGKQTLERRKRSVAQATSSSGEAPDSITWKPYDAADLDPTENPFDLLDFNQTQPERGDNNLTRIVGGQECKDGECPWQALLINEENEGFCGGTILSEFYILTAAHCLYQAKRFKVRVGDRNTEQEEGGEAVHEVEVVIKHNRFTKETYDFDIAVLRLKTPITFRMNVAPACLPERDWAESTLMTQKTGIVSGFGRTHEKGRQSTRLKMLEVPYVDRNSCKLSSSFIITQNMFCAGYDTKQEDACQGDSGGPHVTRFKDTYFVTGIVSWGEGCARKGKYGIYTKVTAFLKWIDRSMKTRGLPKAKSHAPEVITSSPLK
# Coagulation factor X, sequence (P00742 41-179 limits assumed): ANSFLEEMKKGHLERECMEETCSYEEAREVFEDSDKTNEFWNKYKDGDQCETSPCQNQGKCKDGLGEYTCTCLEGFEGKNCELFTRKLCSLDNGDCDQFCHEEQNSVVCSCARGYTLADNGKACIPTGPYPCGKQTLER
# Coagulation factor X, sequence (P00742 235-488 limits assumed): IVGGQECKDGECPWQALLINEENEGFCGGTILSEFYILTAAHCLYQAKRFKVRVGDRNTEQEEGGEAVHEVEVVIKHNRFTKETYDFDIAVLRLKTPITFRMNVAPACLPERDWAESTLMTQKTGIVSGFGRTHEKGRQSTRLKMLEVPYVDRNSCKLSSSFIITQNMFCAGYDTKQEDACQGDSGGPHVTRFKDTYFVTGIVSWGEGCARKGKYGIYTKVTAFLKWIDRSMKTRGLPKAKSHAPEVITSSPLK
Structure (SMILES),Ki (Prothrombin) [µM],Ratio [1],Ki (Coagulation factor X) [µM],PT (Monkey) [µM],bioavailability [2] [%],PT (Homo sapiens) [µM]
N=C(N)c1ccc(CC(=O)C(=O)O)c(OCCNC(=O)c2ccc(C(=O)N3CCCC3)cc2)c1,24,8000,0.003,–,–,–
N=C(N)c1ccc(CCC(=O)O)c(OCCNC(=O)C2CCN(c3ccncc3)CC2)c1,> 1500,> 35000,0.043,0.7,6,0.42
N=C(N)c1ccc(CC(=O)C(=O)O)c(OCCNC(=O)C2CCN(c3ccncc3)CC2)c1,140,6700,0.021,0.22,12,0.22
CC(=N)N1CCC(Oc2ccc(C(=O)NCCOc3cc(C(=N)N)ccc3CC(=O)C(=O)O)cc2)CC1,53,2700,0.02,0.12,–,0.2
CC(=N)N1CCC(Oc2ccc(C(=O)NCCOc3cccc(C(=N)N)c3)cc2)CC1,440,2600,0.17,–,–,–
N=C(N)c1ccc(C(=O)NCCOc2cc(C(=N)N)ccc2CC(=O)C(=O)O)cc1,38,1500,0.026,–,–,–
N=C(N)c1cccc(OCCNC(=O)c2ccc(C(=O)N3CCCC3)cc2)c1,110,5500,0.02,–,–,–
CC(=N)N1CCC(Oc2ccc(C(=O)N[C@@H](COc3cc(C(=N)N)ccc3CC(=O)C(=O)O)CC(=O)O)cc2)CC1,540,49000,0.011,0.38,12,0.38
N=C(N)c1ccc(C(=O)N[C@@H](COc2cccc(C(=N)N)c2)CC(=O)O)cc1,> 1500,> 54000,0.028,–,–,–
CC(=N)N1CCC(Oc2ccc(C(=O)NCCOc3cc(C(=N)N)ccc3CCC(=O)O)cc2)CC1,> 1500,> 45000,0.033,–,–,–
N=C(N)c1cccc(OCCNC(=O)C2CCN(c3ccncc3)CC2)c1,1000,3500,0.29,–,–,–
N=C(N)c1ccc(C(=O)NCCOc2cccc(C(=N)N)c2)cc1,710,3200,0.22,–,–,–
N=C(N)c1cccc(OCCNC(=O)c2ccccc2)c1,800,290,2.8,–,–,–
N=C(N)c1ccc(C(=O)N[C@H](COc2cccc(C(=N)N)c2)CC(=O)O)cc1,> 1500,> 8800,0.17,–,–,–
N=C(N)c1ccc(CC(=O)C(=O)O)c(OC[C@@H](CC(=O)O)NC(=O)C2CCN(c3ccncc3)CC2)c1,680,38000,0.018,–,–,–
